For orientation: inhibition means the relative decrease from the control value, in per cent. What is called EC50 is the midpoint of the concentration-response curve. In general, CC50 refers to the concentration giving 50% cytotoxicity. In general, EC90 refers to the concentration needed for an effect of 90%.

SMILES strings stand for the structures. The source made the active and inactive calls. The calls are words filed in the database; no cut-off is given here.

Experimental findings from ChEMBL document CHEMBL4190254, “Synthesis of sulfamoylbenzamide derivatives as HBV capsid assembly effector” (Eur J Med Chem, 2017) are described below.

The target of data set [1] is Core antigen (Hepatitis B virus) (UniProt Q03732). Description: Inhibition of capsid in HBV infected in human HepAD38 cells assessed as reduction in cccDNA formation by measuring reduction in HBe antigen secretion at 10 uM after 14 days by ELISA relative to control. In kind it is cell-based. A digest of the protocol: (§1)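 HepAD38 cells, collagen-coated wells, DMEM/F12 with 10% heat-inactivated FBS. Tetracycline withdrawn 7 days to allow DNA synthesis and cccDNA formation; at day 7 tetracycline (0.3 μg/ml) plus compound re-added. Compound at 10 μM or 0.001–10 μM, medium and compound replenished every 5 days. Day-14 supernatant HBeAg by ELISA; EC50 by linear regression.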
(An ELISA detects its analyte on a solid surface through an enzyme-linked reagent.)

In data set [2] the target is Core antigen (Hepatitis B virus, UniProt Q03732). Description: (§2) Inhibition of capsid in HBV infected in human HepAD38 cells assessed as reduction in tetracycline-induced cccDNA formation by measuring reduction in HBe antigen secretion after 14 days by ELISA. In kind it is cell-based. The gist of the method: as §1
The nature of data set [3]: (§3) Cytotoxicity against human CEM cells by CellTiter 96 non-radioactive cell proliferation colorimetric assay. The data set is classed as cell-based, CCRF-CEM. The following applies: CEM (CCRF-CEM) cells. A digest of the protocol: (§4)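 A CellTiter 96 colorimetric cell proliferation read-out was used in primary human PBM cells, CEM, Vero and HepG2 cells. CC50 is the concentration that inhibits cell growth by 50%.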

Data set [4] has as its system Hepatitis B virus. Description: Antiviral activity against HBV infected in human HepAD38 cells assessed as reduction in extracellular viral DNA level by RT-PCR method. The data set is classed as functional, organism-based. The gist of the method: (§5)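 HBV DNA replication in HepAD38 cells was quantified by RT-PCR following an earlier published method, with data relative to the untreated control. EC50 (50% inhibition of HBV DNA replication) was derived by linear regression. Values are the mean ± SD of two or three replicates from 2 independent experiments.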

Data set [5] concerns Hepatitis B virus. Put plainly: Antiviral activity against HBV infected in human HepAD38 cells assessed as reduction in intracellular viral DNA level by RT-PCR method. In kind it is functional, organism-based. A digest of the protocol:
as §5

In data set [6] the test system is Hepatitis B virus. Description: Antiviral activity against HBV infected in human HepAD38 cells assessed as reduction in intracellular viral DNA level at 10 uM by RT-PCR method relative to control. The data set is classed as functional. Further details: scale not given: the % may be the effect or the level left. The gist of the method:
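HepAD38 cells; intracellular HBV DNA quantified by RT-PCR, expressed relative to untreated control; single-point inhibition given as percent at 10 μM, mean ± SD of two or three replicates from 2 independent experiments.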

Data set [7] deals with Hepatitis B virus. Put plainly: Antiviral activity against HBV infected in human HepAD38 cells assessed as reduction in viral replication by RT-PCR method. In kind it is functional, organism-based. A digest of the protocol:
as §5

Data set [8] concerns HepG2. Put plainly: Cytotoxicity against human HepG2 cells by CellTiter 96 non-radioactive cell proliferation colorimetric assay. In kind it is cell-based. The gist of the method:
as §4

Data set [9] is described as follows: (§6) Cytotoxicity against human PBMC by CellTiter 96 non-radioactive cell proliferation colorimetric assay. In kind it is cell-based. A digest of the protocol: as §4
Data set [10] can be described thus: (§7) Cytotoxicity against African green monkey Vero cells by CellTiter 96 non-radioactive cell proliferation colorimetric assay. The data set is classed as cell-based. The settings on record: chlorocebus sabaeus, Vero cells. A digest of the protocol: as §4
Data set [11] deals with Hepatitis B virus. Description: Inhibition of HBV capsid cp149 assembly expressed in Escherichia coli BL21 at 20 uM preincubated for 1 hr followed by NaCl stimulation measured after overnight incubation by uranyl acetate staining based electron microscopic method. The gist of the method:
(§8)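 Untagged HBV core residues 1–149 expressed in E. coli BL21 (1 mM IPTG, 16 °C overnight), purified as capsids, dissociated to dimers with 4 M urea in carbonate buffer pH 9.5; >95% pure. Dimers preincubated 1 hr with compound (20 μM), then capsid buffer added (final NaCl 300 mM, Cp149 monomer 10 μM); held 4 °C overnight; uranyl acetate negative-stain EM, single-blind.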

Data set [12] has as its system CCRF-CEM. The data set is described as §3. The settings on record: ccrf-cem. The data set is classed as cell-based. A digest of the protocol: as §4
Data set [13] has as its system PBMC. The data set is described as §6. In kind it is cell-based. The gist of the method:
as §4

Data set [14] relates to Vero. The description is as §7. In kind it is cell-based. The settings on record: chlorocebus sabaeus, vero. A digest of the protocol:
as §4

The subject of data set [15] is Hepatitis B virus. Description: Antiviral activity against HBV infected in human HepDES19 cells assessed as reduction in viral replication. In kind it is functional, organism-based.
Data set [16] deals with Core antigen (Hepatitis B virus) (UniProt Q03732). The description is as §2. In kind it is cell-based. A digest of the protocol:
as §1

The target is the same in data set [17]. Put plainly: Inhibition of capsid in HBV infected in human HepAD38 cells assessed as reduction in cccDNA formation by measuring reduction in HBe antigen secretion at 3 to 4 uM after 14 days by ELISA relative to control. The data set is classed as cell-based. The gist of the method: as §1
Data set [18] concerns Hepatitis B virus. Description: Inhibition of HBV capsid cp149 assembly expressed in Escherichia coli BL21 assessed as formation of disfigured circular assemblies at 20 uM preincubated for 1 hr followed by NaCl stimulation measured after overnight incubation by uranyl acetate staining based electron microscopic method. A digest of the protocol:
as §8

In data set [19] the test system is Hepatitis B virus. Put plainly: Inhibition of HBV capsid cp149 assembly expressed in Escherichia coli BL21 assessed as spherical capsid aggregation in to clusters at 20 uM preincubated for 1 hr followed by NaCl stimulation measured after overnight incubation by uranyl acetate staining based electron microscopic method. A digest of the protocol:
as §8

Data set [20] concerns Hepatitis B virus. Description: Antiviral activity against HBV infected in human HepAD38 cells assessed as reduction in extracellular viral DNA level at 10 uM by RT-PCR method relative to control. In kind it is functional. Set-up: scale not given: the % may be the effect or the level left. The gist of the method:
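HBV DNA replication in HepAD38 cells was quantified by RT-PCR following an earlier published method. Each compound was tested at a single 10 μM concentration. Results are % inhibition ± SD relative to the untreated control.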

Core antigen (Hepatitis B virus), sequence (Q03732 as listed by the source): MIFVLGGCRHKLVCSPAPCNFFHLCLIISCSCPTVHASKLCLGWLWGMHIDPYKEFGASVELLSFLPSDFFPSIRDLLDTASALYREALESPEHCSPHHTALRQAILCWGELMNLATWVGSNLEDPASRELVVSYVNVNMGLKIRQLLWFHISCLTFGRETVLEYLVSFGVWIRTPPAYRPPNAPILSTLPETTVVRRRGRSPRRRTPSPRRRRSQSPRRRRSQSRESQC
Core antigen, sequence (Q03732 whole entry): as the sequence (Q03732 as listed by the source) above

`Nc1ccn([C@@H]2CS[C@H](CO)O2)c(=O)n1` [LAMIVUDINE]: the inhibition in data set [1] is less than 1%. The figures for the EC50 in data set [2] and in data set [5] were greater than 10 µM and less than 0.01 µM, respectively. Moreover, the cytotoxic concentration (CC50) was greater than 100 µM in data set [3], greater than 10 µM in data set [8], greater than 100 µM in [9] and greater than 100 µM in data set [10]. Besides, the EC90 in data set [4] came to 0.3 µM; in data set [5], 0.7 µM; in [7], 0.3 µM. For the same compound, in [6], the Activity was 74%.
Take `CC(C)(NC(=O)c1cccc(S(=O)(=O)NC2CCCC2)c1)c1ccc(F)c(F)c1`: the inhibition result in [11] is “inactive”. For the same compound, the half-maximal cytotoxic concentration (CC50) in data set [12] was 64 µM; in [8], greater than 100 µM; in data set [13] it was greater than 100 µM; in [14], 84.3 µM. Also, the EC50 in [7] was greater than 10 µM.
On to `O=C(Nc1ccc(F)c(F)c1)c1cc(S(=O)(=O)NC2CCCC2)ccc1F`, for which the 50% effective concentration (EC50) in data set [15] worked out at 0.14 µM; in data set [2] it was 1.3 µM; in data set [4], 0.8 µM; in data set [5] it was 0.6 µM; in data set [7], 0.8 µM. Besides, the EC90 in data set [16] stood at 4.6 µM; in data set [4] it was 7.8 µM; in [5] it was 4.3 µM; in data set [7] it was 7.8 µM. Moreover, the cytotoxic concentration (CC50) is 14 µM in data set [12], 37.1 µM in [8], 15.6 µM in data set [13] and 32.7 µM in data set [14]. In addition, the inhibition in [17] was determined as 90%. Further, the inhibition entry in data set [18] is “Active”.
`O=C(Nc1ccc(F)c(F)c1)c1cc(S(=O)(=O)N2CC(F)(F)C2)ccc1F`: the EC90 in [16] was 3.2 µM; in [4], 6.3 µM; in [5] it was 9.7 µM; in data set [7], 6.3 µM. The EC50 was found to be 1 µM in data set [2], 1.2 µM in data set [4], 0.9 µM in [5] and 1.2 µM in [7]. For the same compound, the half-maximal cytotoxic concentration (CC50) in data set [12] was 3.7 µM; in data set [8], 27 µM; in [13] it was 69.1 µM; in data set [14], 14.7 µM. The inhibition in [17] is 90%. In data set [19], the inhibition result was “Active”.
`O=C(Nc1ccc(F)c(F)c1)c1cc(NS(=O)(=O)C2CC2)ccc1F`: the inhibition in data set [1] is 61%. Further, the concentration for an effect of 90% (EC90) in data set [16] was greater than 10 µM; in [4], greater than 10 µM; in data set [5], 8.1 µM; in data set [7] it was greater than 10 µM. Besides, the half-maximal effective concentration (EC50) in data set [2] stood at 5.5 µM; in [4], 6.9 µM; in data set [5], 0.8 µM; in data set [7], 6.9 µM. In addition, the half-maximal cytotoxic concentration (CC50) came to 11.8 µM in data set [12], 61.8 µM in data set [8], 39.2 µM in data set [13] and 30.7 µM in data set [14]. Moreover, the Activity in data set [20] is 76%.
Consider `O=C(Nc1ccc(F)c(F)c1)c1cc(NS(=O)(=O)C2CCCCC2)ccc1F`, for which the inhibition in [1] was determined as 67%. Moreover, the concentration for an effect of 90% (EC90) in data set [16] was greater than 10 µM; in data set [4], no less than 10 µM; in data set [5], 7.9 µM; in data set [7], no less than 10 µM. The half-maximal effective concentration (EC50) in [2] was 9.7 µM; in data set [4], 3.7 µM; in data set [5] it was less than 0.1 µM; in [7], 3.7 µM. Also, the 50% cytotoxic concentration (CC50) was 74.5 µM in [12], 80.4 µM in data set [8], greater than 100 µM in data set [13] and 6.4 µM in data set [14]. In addition, the Activity was determined as 63% in [6] and 86% in data set [20].
